Compounds with a hit are over-represented: about 3.7% of the library has one in this group of screens.
Yeast growth inh: reduces growth of yeast BB579 in restrictive medium. S. cerevisiae BB579 growth, OD615, 48 h. inhibition, % at 10 µM. 0.51% of 140,000 active. AID 804;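 active = inhibition above a set limit, 3 SD over the mean compound inhibition, cut at about 44% in these data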
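Assay system: S. cerevisiae DeaD strain BB579 yeast. Medium: CSMM-D restrictive synthetic medium containing dextrose (glucose). Times: 4 h cell preincubation, 48 h compound exposure, 30 °C humidified. Signal: OD615 turbidity measurement. Benchmarks: positive control amphotericin B 10 µg/mL.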
Insulin prom inh: TRM-6 insulin promoter activity inhibition; inhibition, % at 2 µM; TRM-6 cells, insulin promoter-eGFP reporter, imaging; reporter expression induced with tamoxifen; 0.9% of 130,000 active;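 active = inhibition above the mean plus 3 SD, with well images judged a real hit on visual review, cut at about 60% in these data, passing the limit was not always enough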
RAM inhibit: blocks the yeast RAM network | S. cerevisiae dse1pr::URA3 reporter, 5-FOA growth OD615, 2 d; analog-sensitive cbk1-as2 kinase mutant strain | inhibition, % at 50 µM | 1.8% of 190,000 active | AID 868;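 active = inhibition above a set limit, 3 SD over mean compound inhibition, cut at about 8.4% in these data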;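 also: 0% = DMSO-only wells with no growth and 100% = 10 µM 1-NA-PP1 full growth; inhibition rescues growth on 5-FOA so higher OD means more RAM inhibition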
Yeast life ext: extends the lifespan of yeast | 0.68% of 130,000 active | S. cerevisiae growth with nicotinamide, OD615; deaD strain in restrictive glucose medium | inhibition of the nicotinamide effect, % at 10 µM;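 active = inhibition above a set limit, placed 3 SD over the median of all compounds, cut at about 26% in these data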;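 also: 0% = nicotinamide-treated wells and 100% = cells grown without nicotinamide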
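Assay system: DeaD-strain S. cerevisiae. Medium: CSMM-D glucose medium, restrictive. Reagent: nicotinamide, 1.5 mM, co-present with compound. Compound: 10 µM single point, 0.25% DMSO. Schedule: culture preincubation 4 h, compound exposure 48 h, both 30 °C. Detection: absorbance at 615 nm.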
HMGR II inh: blocks class II HMG-CoA reductase of Enterococcus faecalis; purified E. faecalis HMGR, NADPH absorbance 340 nm kinetic; inhibition, % at 10 µM; 0.41% of 190,000 active; AID 1066;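 active = inhibition above a set limit, the median over all tested compounds plus 3 SD, cut at about 9.5% in these data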;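 also: enzyme runs in reverse so mevalonate oxidation gives rising NADPH absorbance; 0% = complete reaction with DMSO and 100% = background rate lacking mevalonate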
* hit, by the source's call; . = no result shown.

SMILES | Yeast growth inh | Insulin prom inh | RAM inhibit | Yeast life ext | HMGR II inh
O=C(CSc1ccc(Cl)cc1)N1CCN(c2ncc(C(F)(F)F)cc2Cl)CC1 | -54 | -45 | 11* | -5 | -9
CCCCN(CC)CCCNC(=S)Nc1ccc2nc3n(c(=O)c2c1)CCCCC3 | -11 | 21 | 0 | 0 | 0
CCc1ccc(NC(=O)C2(c3ccccc3)CC2(Cl)Cl)cc1 (stereo not given) | -34 | -220 | 8.5* | 23 | .
Cc1cc(=O)oc2cc(OC(=O)c3nn(C(C)C)c(=O)c4ccccc34)ccc12 | -33 | 55 | 6 | 0 | 2
CCOC(=O)c1ccc(N=c2sc(C(=O)OC)cc(=O)n2Cc2ccco2)cc1 | -13 | . | 8.6* | -4 | 3
COc1cc(OC)c(-c2c3cc(O)c(=O)cc-3oc3cc(O)c(O)cc23)cc1OC | 4 | -150 | 10* | 9 | -1
COc1cccc(-c2ccc(-c3noc(-c4ccccc4F)n3)c(OC)n2)c1 | -38 | 39 | 11* | -8 | -1
CCOc1ccccc1/C=N/Nc1ccccc1[N+](=O)[O-] | -15 | 42 | 9.8* | 3 | -5
Cc1ccc2c(c1)c1c(n2C)-c2[nH]ncc2CC1 | 99* | 53 | 2 | . | -9
CCC(C)/C(C)=N/NC(=O)c1ccc(COc2ccc(Cl)c(C)c2)cc1 (stereo not given) | 97* | 0 | 0 | -8 | -1
Brc1ccc(CSc2nnc3ccccn23)cc1 | . | 0 | 0 | . | 15*
Cc1nn(C)cc1/C=C/C(=O)c1ccc(O)cc1 | -9 | -81 | 0 | -3 | 4
COc1cccc(C(=O)N2CCOCC2)c1 | . | 65* | 2 | . | 3
Cc1cccc(/N=C/c2c(O)ccc3oc4c(c23)CCCC4)n1 | -15 | -36 | 1 | 31* | -1
Cc1ccc(OCC(=O)NC(=S)Nc2ccc(Br)cn2)cc1C | . | . | 9.5* | . | -5
O=c1c([N+](=O)[O-])cccn1Cc1cccc(Cl)c1 | . | 0 | 2 | . | -3
Cc1nc2c3cc(Cl)ccc3n(CCN3CCCCC3)c2s1 | -59 | -34 | 1 | -8 | 1
O=C(C1=C[C@H](c2csc3ccccc23)C[C@H](OCc2ccc(CO)cc2)O1)N1CCN(Cc2ccc3c(c2)OCO3)CC1 | . | . | 0 | . | 1
Cc1ccccc1C(C(=O)NC1CCCC1)N(C(=O)Cc1cccs1)c1ccc2c(c1)OCCO2 (stereo not given) | -52 | . | 3 | -9 | -7
Cc1nc(SCc2ccccc2F)c2cnn(-c3ccccc3)c2n1 | . | -20 | 11* | . | -1
Cc1cc(CSc2ccccc2)ccc1NC(=O)COc1ccccc1 | -27 | -42 | 8.6* | -5 | -3
Cc1nn(C)c(Cl)c1C(=O)NCC(=O)NCc1ccccc1 | . | 0 | 1 | . | -3
COc1ccc(N(C)C(=S)Oc2ccc(C(=O)Nc3ccccc3)cc2)cc1 | -60 | 50 | 3 | -9 | 2
COc1ccc(N(CC(=O)N2CCc3ccccc32)S(=O)(=O)c2c(C)nn(C)c2C)cc1 | -12 | . | 8.9* | -6 | -5
CSc1ncccc1C(=O)OCc1cccc([N+](=O)[O-])c1 | . | . | 5 | . | -3
SMILES | Yeast growth inh | Insulin prom inh | RAM inhibit | Yeast life ext | HMGR II inh
CCOC(=O)c1sc(N=NC2=C(O)CC(C)(C)CC2=O)c(C(=O)OCC)c1C | . | . | 1 | . | -4
CCCOc1ccc(N2C(=O)CC(N(CCc3ccc(OC)cc3)C(=O)c3cccc(F)c3)C2=O)cc1 (stereo not given) | -19 | 27 | 5 | -1 | -1
CCN(CC)S(=O)(=O)c1ccc(C)c(C)c1 | 4 | 10 | 1 | -2 | -2
CC(C)(O)C#Cc1ccc(CN2CCCC(CO)(Cc3cccc(Cl)c3)C2)cc1 (stereo not given) | . | . | 2 | . | -2
Cc1ccc2nc(/C(C#N)=C/c3cn[nH]c3-c3ccc(F)cc3)[nH]c2c1 | -32 | -3 | 10* | -11 | 3
CC1(C)OC(=O)C(=CNn2cnc3ccccc3c2=O)C(=O)O1 | -24 | 82* | 3 | -7 | -1
O=C(O)CCc1ccc(-c2cccs2)n1CCc1ccccc1 | . | . | 9.5* | . | -3
Cc1cc(C)c2c(N)c(C(=O)C(C)(C)C)sc2n1 | . | . | 2 | . | -8
COc1cc(C(=O)OCC(=O)NCCN2C(=O)CSC2=O)ccc1OCc1c(C)noc1C | . | . | 1 | . | 6
CN(C)C(/C=C/Nc1ccc(Br)cc1)=C(C#N)C#N | . | . | 0 | . | -3
O=C(NCc1ccccc1)/C(=C/c1ccco1)NC(=O)c1ccco1 | . | -255 | 0 | . | -2

Screening results as filed in PubChem BioAssay.
